# Results taken from ChEMBL document CHEMBL5303300, “EUbOPEN Chemogenomics Library - Multiplex” (2023).
# “And” between values parts separate entries of the source, which are not always exact repeats. Equal entries are not always repeated.
# Assays:
# Type in all cases: toxicity, cell-based
# [1] = test system: Fibroblast; experiment: Multiplex assay against human fibroblast; conditions: number of replicates 2
# How it was run: (§1)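 On a CQ1 microscope at 37°C and 5% CO2, live cells were imaged after compound addition. They had been stained at seeding with Hoechst33342, BioTracker Green Microtubule Cytoskeleton Dye, MitoTracker Red and Annexin V Alexa Fluor 680. CellPathfinder machine-learning gating assigned cells to Hoechst high-intensity objects or normal cells, normal cells to healthy, pyknosed or fragmented nuclei, and pyknosed cells to mitotic or apoptotic. Tubulin, mitochondrial-mass and membrane-permeability phenotypes are per cents of healthy-nucleus cells.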
# [2] = test system: HEK-293T; experiment: Multiplex assay against HEK293T; conditions: human, number of replicates 2; how it was run: as §1
# [3] = test system: U2OS; experiment: Multiplex assay against U2OS; conditions: human, number of replicates 2; how it was run: as §1
# [4] = 12 h, 1 µM, compound concentration 1 uM
# [5] = 12 h, 10 µM, compound concentration 10 uM
# [6] = 24 h, 1 µM, compound concentration 1 uM
# [7] = 24 h, 10 µM, compound concentration 10 uM
# [8] = 48 h, 1 µM, compound concentration 1 uM
# [9] = 48 h, 10 µM, compound concentration 10 uM
smiles,measurement,setting,value
O=C1CCCN1CCNc1nc(Nc2ccc(Cl)c(Cl)c2)ncc1C(F)(F)F,Population Apoptotic (%),[1]; [4],38% and 28%
same,Population Fragmented Nuclei (%),[1]; [4],10% and 8%
same,Population Healthy Nuclei (%),[1]; [4],76% and 68%
same,Population Hoechst High Intensity Objects (%),[1]; [4],0%
same,Population Membrane Permeable-Phenotype (%),[1]; [4],2% and 1%
same,Population Mitochondria Different-Phenotype (%),[1]; [4],1%
same,Population Mitotic Cells (%),[1]; [4],61% and 71%
same,Population Normal (%),[1]; [4],100%
same,Population Pyknosed Nuclei (%),[1]; [4],13% and 22%
same,Population Tubulin-Different-Phenotype (%),[1]; [4],12% and 9%
same,Total Cell Count,[1]; [4],233 and 219
same,Population Apoptotic (%),[1]; [5],52% and 36%
same,Population Fragmented Nuclei (%),[1]; [5],6% and 15%
same,Population Healthy Nuclei (%),[1]; [5],40% and 52%
same,Population Hoechst High Intensity Objects (%),[1]; [5],0%
same,Population Membrane Permeable-Phenotype (%),[1]; [5],19% and 26%
same,Population Mitochondria Different-Phenotype (%),[1]; [5],1% and 4%
same,Population Mitotic Cells (%),[1]; [5],47% and 63%
same,Population Normal (%),[1]; [5],100%
same,Population Pyknosed Nuclei (%),[1]; [5],52% and 32%
same,Population Tubulin-Different-Phenotype (%),[1]; [5],35% and 50%
same,Total Cell Count,[1]; [5],138 and 193
same,Population Apoptotic (%),[1]; [6],54% and 41%
same,Population Fragmented Nuclei (%),[1]; [6],8% and 6%
same,Population Healthy Nuclei (%),[1]; [6],76% and 70%
same,Population Hoechst High Intensity Objects (%),[1]; [6],0%
same,Population Membrane Permeable-Phenotype (%),[1]; [6],5%
same,Population Mitochondria Different-Phenotype (%),[1]; [6],1% and 0%
same,Population Mitotic Cells (%),[1]; [6],45% and 58%
same,Population Normal (%),[1]; [6],100%
same,Population Pyknosed Nuclei (%),[1]; [6],14% and 22%
same,Population Tubulin-Different-Phenotype (%),[1]; [6],14% and 9%
same,Total Cell Count,[1]; [6],234 and 227
same,Population Apoptotic (%),[1]; [7],70% and 60%
same,Population Fragmented Nuclei (%),[1]; [7],6% and 15%
same,Population Healthy Nuclei (%),[1]; [7],44% and 50%
same,Population Hoechst High Intensity Objects (%),[1]; [7],0%
same,Population Membrane Permeable-Phenotype (%),[1]; [7],16% and 14%
same,Population Mitochondria Different-Phenotype (%),[1]; [7],3% and 5%
same,Population Mitotic Cells (%),[1]; [7],29% and 39%
same,Population Normal (%),[1]; [7],99% and 100%
same,Population Pyknosed Nuclei (%),[1]; [7],48% and 34%
same,Population Tubulin-Different-Phenotype (%),[1]; [7],53% and 50%
same,Total Cell Count,[1]; [7],135 and 198
same,Population Apoptotic (%),[1]; [8],82% and 66%
same,Population Fragmented Nuclei (%),[1]; [8],13% and 11%
same,Population Healthy Nuclei (%),[1]; [8],73% and 72%
same,Population Hoechst High Intensity Objects (%),[1]; [8],0%
same,Population Membrane Permeable-Phenotype (%),[1]; [8],2% and 1%
same,Population Mitochondria Different-Phenotype (%),[1]; [8],0%
same,Population Mitotic Cells (%),[1]; [8],17% and 33%
same,Population Normal (%),[1]; [8],100% and 99%
same,Population Pyknosed Nuclei (%),[1]; [8],12% and 15%
same,Population Tubulin-Different-Phenotype (%),[1]; [8],11% and 6%
same,Total Cell Count,[1]; [8],230 and 215
same,Population Apoptotic (%),[1]; [9],89% and 74%
same,Population Fragmented Nuclei (%),[1]; [9],9% and 17%
same,Population Healthy Nuclei (%),[1]; [9],52% and 53%
same,Population Hoechst High Intensity Objects (%),[1]; [9],0%
same,Population Membrane Permeable-Phenotype (%),[1]; [9],21% and 12%
same,Population Mitochondria Different-Phenotype (%),[1]; [9],0% and 2%
same,Population Mitotic Cells (%),[1]; [9],10% and 25%
same,Population Normal (%),[1]; [9],99% and 100%
same,Population Pyknosed Nuclei (%),[1]; [9],37% and 28%
same,Population Tubulin-Different-Phenotype (%),[1]; [9],40% and 31%
same,Total Cell Count,[1]; [9],124 and 180
same,Population Apoptotic (%),[2]; [4],57% and 53%
same,Population Fragmented Nuclei (%),[2]; [4],5% and 3%
same,Population Healthy Nuclei (%),[2]; [4],80% and 83%
same,Population Hoechst High Intensity Objects (%),[2]; [4],9%
same,Population Membrane Permeable-Phenotype (%),[2]; [4],3% and 1%
same,Population Mitochondria Different-Phenotype (%),[2]; [4],26% and 20%
same,Population Mitotic Cells (%),[2]; [4],42% and 46%
same,Population Normal (%),[2]; [4],90%
same,Population Pyknosed Nuclei (%),[2]; [4],13%
same,Population Tubulin-Different-Phenotype (%),[2]; [4],60% and 61%
same,Total Cell Count,[2]; [4],624 and 889
same,Population Apoptotic (%),[2]; [5],57% and 62%
same,Population Fragmented Nuclei (%),[2]; [5],3% and 5%
same,Population Healthy Nuclei (%),[2]; [5],76%
same,Population Hoechst High Intensity Objects (%),[2]; [5],11% and 7%
same,Population Membrane Permeable-Phenotype (%),[2]; [5],5% and 4%
same,Population Mitochondria Different-Phenotype (%),[2]; [5],30% and 21%
same,Population Mitotic Cells (%),[2]; [5],42% and 37%
same,Population Normal (%),[2]; [5],88% and 92%
same,Population Pyknosed Nuclei (%),[2]; [5],19% and 18%
same,Population Tubulin-Different-Phenotype (%),[2]; [5],67% and 66%
same,Total Cell Count,[2]; [5],488 and 473
same,Population Apoptotic (%),[2]; [6],57% and 53%
same,Population Fragmented Nuclei (%),[2]; [6],9% and 7%
same,Population Healthy Nuclei (%),[2]; [6],80% and 81%
same,Population Hoechst High Intensity Objects (%),[2]; [6],8% and 9%
same,Population Membrane Permeable-Phenotype (%),[2]; [6],2% and 1%
same,Population Mitochondria Different-Phenotype (%),[2]; [6],5% and 4%
same,Population Mitotic Cells (%),[2]; [6],42% and 46%
same,Population Normal (%),[2]; [6],91% and 90%
same,Population Pyknosed Nuclei (%),[2]; [6],10%
same,Population Tubulin-Different-Phenotype (%),[2]; [6],32% and 31%
same,Total Cell Count,[2]; [6],951 and 1356
same,Population Apoptotic (%),[2]; [7],56% and 71%
same,Population Fragmented Nuclei (%),[2]; [7],7% and 5%
same,Population Healthy Nuclei (%),[2]; [7],78% and 79%
same,Population Hoechst High Intensity Objects (%),[2]; [7],8% and 7%
same,Population Membrane Permeable-Phenotype (%),[2]; [7],5% and 3%
same,Population Mitochondria Different-Phenotype (%),[2]; [7],13% and 8%
same,Population Mitotic Cells (%),[2]; [7],43% and 28%
same,Population Normal (%),[2]; [7],91% and 92%
same,Population Pyknosed Nuclei (%),[2]; [7],13% and 15%
same,Population Tubulin-Different-Phenotype (%),[2]; [7],39% and 36%
same,Total Cell Count,[2]; [7],751 and 650
same,Population Apoptotic (%),[2]; [8],17% and 24%
same,Population Fragmented Nuclei (%),[2]; [8],14% and 12%
same,Population Healthy Nuclei (%),[2]; [8],82% and 83%
same,Population Hoechst High Intensity Objects (%),[2]; [8],10% and 12%
same,Population Membrane Permeable-Phenotype (%),[2]; [8],6% and 2%
same,Population Mitochondria Different-Phenotype (%),[2]; [8],0%
same,Population Mitotic Cells (%),[2]; [8],82% and 75%
same,Population Normal (%),[2]; [8],89% and 87%
same,Population Pyknosed Nuclei (%),[2]; [8],3%
same,Population Tubulin-Different-Phenotype (%),[2]; [8],14% and 17%
same,Total Cell Count,[2]; [8],2336 and 2853
same,Population Apoptotic (%),[2]; [9],23% and 27%
same,Population Fragmented Nuclei (%),[2]; [9],11% and 9%
same,Population Healthy Nuclei (%),[2]; [9],83% and 86%
same,Population Hoechst High Intensity Objects (%),[2]; [9],8% and 5%
same,Population Membrane Permeable-Phenotype (%),[2]; [9],5% and 4%
same,Population Mitochondria Different-Phenotype (%),[2]; [9],2% and 3%
same,Population Mitotic Cells (%),[2]; [9],76% and 72%
same,Population Normal (%),[2]; [9],91% and 94%
same,Population Pyknosed Nuclei (%),[2]; [9],5% and 4%
same,Population Tubulin-Different-Phenotype (%),[2]; [9],16% and 28%
same,Total Cell Count,[2]; [9],1562 and 1106
same,Population Apoptotic (%),[3]; [4],50% and 68%
same,Population Fragmented Nuclei (%),[3]; [4],5% and 3%
same,Population Healthy Nuclei (%),[3]; [4],70% and 91%
same,Population Hoechst High Intensity Objects (%),[3]; [4],0%
same,Population Membrane Permeable-Phenotype (%),[3]; [4],0% and 3%
same,Population Mitochondria Different-Phenotype (%),[3]; [4],0% and 1%
same,Population Mitotic Cells (%),[3]; [4],50% and 31%
same,Population Normal (%),[3]; [4],100%
same,Population Tubulin-Different-Phenotype (%),[3]; [4],91% and 81%
same,Population Apoptotic (%),[3]; [5],100% and 57%
same,Population Healthy Nuclei (%),[3]; [5],73% and 80%
same,Population Hoechst High Intensity Objects (%),[3]; [5],0%
same,Population Membrane Permeable-Phenotype (%),[3]; [5],7% and 5%
same,Population Mitochondria Different-Phenotype (%),[3]; [5],7% and 0%
same,Population Normal (%),[3]; [5],100% and 99%
same,Population Pyknosed Nuclei (%),[3]; [5],5% and 13%
same,Population Tubulin-Different-Phenotype (%),[3]; [5],64% and 50%
same,Population Apoptotic (%),[3]; [6],100% and 73%
same,Population Fragmented Nuclei (%),[3]; [6],0% and 3%
same,Population Healthy Nuclei (%),[3]; [6],90%
same,Population Hoechst High Intensity Objects (%),[3]; [6],0%
same,Population Membrane Permeable-Phenotype (%),[3]; [6],0% and 2%
same,Population Mitochondria Different-Phenotype (%),[3]; [6],0%
same,Population Normal (%),[3]; [6],100%
same,Population Pyknosed Nuclei (%),[3]; [6],9% and 5%
same,Population Tubulin-Different-Phenotype (%),[3]; [6],96% and 79%
same,Population Apoptotic (%),[3]; [7],70% and 80%
same,Population Healthy Nuclei (%),[3]; [7],86% and 70%
same,Population Hoechst High Intensity Objects (%),[3]; [7],0%
same,Population Membrane Permeable-Phenotype (%),[3]; [7],3%
same,Population Mitochondria Different-Phenotype (%),[3]; [7],1% and 0%
same,Population Mitotic Cells (%),[3]; [7],29% and 20%
same,Population Normal (%),[3]; [7],100%
same,Population Pyknosed Nuclei (%),[3]; [7],10% and 12%
same,Population Tubulin-Different-Phenotype (%),[3]; [7],57% and 35%
same,Population Apoptotic (%),[3]; [8],71% and 84%
same,Population Fragmented Nuclei (%),[3]; [8],8% and 3%
same,Population Healthy Nuclei (%),[3]; [8],79% and 92%
same,Population Hoechst High Intensity Objects (%),[3]; [8],0%
same,Population Membrane Permeable-Phenotype (%),[3]; [8],0% and 1%
same,Population Mitochondria Different-Phenotype (%),[3]; [8],2% and 0%
same,Population Mitotic Cells (%),[3]; [8],28% and 15%
same,Population Normal (%),[3]; [8],100%
same,Population Pyknosed Nuclei (%),[3]; [8],12% and 4%
same,Population Tubulin-Different-Phenotype (%),[3]; [8],95% and 87%
same,Population Apoptotic (%),[3]; [9],86% and 75%
same,Population Fragmented Nuclei (%),[3]; [9],5% and 6%
same,Population Healthy Nuclei (%),[3]; [9],79% and 76%
same,Population Hoechst High Intensity Objects (%),[3]; [9],0%
same,Population Membrane Permeable-Phenotype (%),[3]; [9],4% and 2%
same,Population Mitochondria Different-Phenotype (%),[3]; [9],0% and 2%
same,Population Mitotic Cells (%),[3]; [9],13% and 25%
same,Population Normal (%),[3]; [9],99% and 100%
same,Population Pyknosed Nuclei (%),[3]; [9],14% and 17%
same,Population Tubulin-Different-Phenotype (%),[3]; [9],67% and 47%
